Laboratory results from ChEMBL document CHEMBL3286155, “Tricyclic pyrazoles. Part 6. Benzofuro[3,2-c]pyrazole: a versatile architecture for CB2 selective ligands” (Eur J Med Chem, 2014).
pKi: −log10 of the molar value. Calls of active or inactive are those of the source. The calls are words filed in the database; no cut-off is given here.

How the values were obtained:
[1] = species on record: Mus musculus; experiment: Selectivity ratio of Ki for CB1 receptor in CD1 mouse cerebellum-less brain homogenate to Ki for CB2 receptor in CD1 mouse spleen homogenate; format: tissue-based
In short: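 Ki measured in two assays. CB1 used male CD1 mouse brain (minus cerebellum) membranes and CB2 used spleen membranes, each with 0.5-1.0 nM [3H]-CP-55,940 for 1 h at 30 °C in TME buffer pH 7.4. IC50 converted by Cheng-Prusoff. Each Ki comes from five independent triplicate experiments, and the line is the ratio of the two Ki values.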

[2] = target: Cannabinoid receptor 2 (Homo sapiens) (UniProt P34972); experiment: Intrinsic activity at CB2 receptor in human HL60 cells assessed as upregulation of phosphorylated ERK1/2 expression at 50 nM after 15 mins by Western blotting analysis relative to control; format: cell-based; conditions: HL-60
Chain of Cannabinoid receptor 2 (Homo sapiens) (P34972 whole entry): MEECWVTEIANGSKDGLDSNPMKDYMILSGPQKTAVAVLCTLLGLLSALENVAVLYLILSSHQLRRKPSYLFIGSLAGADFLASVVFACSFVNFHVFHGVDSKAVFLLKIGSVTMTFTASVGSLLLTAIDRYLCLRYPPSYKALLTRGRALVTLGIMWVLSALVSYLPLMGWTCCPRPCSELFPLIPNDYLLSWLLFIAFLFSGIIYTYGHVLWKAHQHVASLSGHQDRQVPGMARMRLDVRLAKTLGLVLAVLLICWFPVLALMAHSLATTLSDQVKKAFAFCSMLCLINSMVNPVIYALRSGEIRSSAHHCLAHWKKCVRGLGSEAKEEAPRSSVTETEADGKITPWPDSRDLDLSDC
In short: (§1)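 HL-60 human promyelocytic leukaemia cells were treated for 15 min with compounds in culture medium with 1% DMSO. Cells were pelleted, washed in PBS and lysed at 4 °C. Phospho-ERK1/2 in total extracts was detected by western blot with anti-phospho-ERK1/2 clone AW39R and chemiluminescence. Results expressed as mean percentage of vehicle (100%) ± SEM.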

[3] = target: Cannabinoid receptor 2 (Homo sapiens) (UniProt P34972); experiment: Intrinsic activity at CB2 receptor in human HL60 cells assessed as upregulation of phosphorylated ERK1/2 expression at 50 nM after 15 mins by Western blotting analysis in presence of CB2 receptor antagonist AM630; format: cell-based; conditions: HL-60
In short: (§2)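 HL-60 cells were pre-treated 5 min with CB2 antagonist AM630 (75 nM), then exposed 15 min to agonist in medium with 1% DMSO. Phospho-ERK1/2 in cell lysates was measured by western blot with anti-phospho-ERK1/2 clone AW39R. Controls were AM630 alone and agonist without pre-treatment. Results given as mean percentage of vehicle (100%) ± SEM.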

[4] = target: Cannabinoid receptor 2 (Mus musculus, UniProt P47936); experiment: Displacement of [3H]-CP-55,940 from CB2 receptor in CD1 mouse spleen homogenate after 1 hr by liquid scintillation counting analysis; format: tissue-based
Chain of Cannabinoid receptor 2 (P47936 whole entry): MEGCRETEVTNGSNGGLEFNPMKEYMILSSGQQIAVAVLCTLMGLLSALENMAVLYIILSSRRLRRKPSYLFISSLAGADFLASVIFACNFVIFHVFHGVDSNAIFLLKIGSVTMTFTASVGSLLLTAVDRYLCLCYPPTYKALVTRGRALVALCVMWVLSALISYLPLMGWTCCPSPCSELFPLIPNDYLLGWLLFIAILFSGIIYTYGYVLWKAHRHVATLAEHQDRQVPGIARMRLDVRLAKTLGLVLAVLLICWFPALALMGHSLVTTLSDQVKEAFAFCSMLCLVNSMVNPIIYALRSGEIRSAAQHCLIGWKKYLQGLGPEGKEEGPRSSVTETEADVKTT
In short: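 Male CD1 mice killed by cervical dislocation; spleen homogenised in 20 vol ice-cold TME buffer (50 mM Tris-HCl, 1 mM EDTA, 3.0 mM MgCl2, pH 7.4), spun 1086 × g then 45,000 × g. Membranes incubated with 0.5–1.0 nM [3H]CP-55,940, 1 h, 30 °C, with 5 mg/mL fatty-acid-free BSA; nonspecific binding defined with CP-55,940. Filtration stop. Triplicates, five independent assays. Sigmoid fit for IC50, then Cheng-Prusoff Ki.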

[5] = target: Cannabinoid receptor 1 (Mus musculus, UniProt P47746); experiment: Displacement of [3H]-CP-55,940 from CB1 receptor in CD1 mouse cerebellum-less brain homogenate after 1 hr by liquid scintillation counting analysis; format: tissue-based
Chain of Cannabinoid receptor 1 (P47746 whole entry): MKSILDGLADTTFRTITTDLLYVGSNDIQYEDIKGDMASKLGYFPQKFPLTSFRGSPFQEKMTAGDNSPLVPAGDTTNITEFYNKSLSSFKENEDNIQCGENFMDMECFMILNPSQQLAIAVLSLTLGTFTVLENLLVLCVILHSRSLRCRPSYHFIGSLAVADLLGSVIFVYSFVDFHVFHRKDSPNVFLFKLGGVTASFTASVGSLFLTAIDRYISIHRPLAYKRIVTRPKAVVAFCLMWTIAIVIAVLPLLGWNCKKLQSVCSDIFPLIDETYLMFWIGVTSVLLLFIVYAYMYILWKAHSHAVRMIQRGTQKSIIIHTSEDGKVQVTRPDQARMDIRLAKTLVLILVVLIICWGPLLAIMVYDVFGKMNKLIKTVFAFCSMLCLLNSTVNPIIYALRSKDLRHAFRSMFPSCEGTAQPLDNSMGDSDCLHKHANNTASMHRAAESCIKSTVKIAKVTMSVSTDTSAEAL
In short: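 Membranes from brain (minus cerebellum) of male CD1 mice, homogenised in ice-cold TME buffer (50 mM Tris-HCl, 1 mM EDTA, 3.0 mM MgCl2, pH 7.4), incubated with 0.5-1.0 nM [3H]-CP-55,940 for 1 h at 30 °C with fatty acid-free BSA. Non-specific binding defined with CP-55,940. Filtration, then scintillation counting. Triplicates in five independent assays; IC50 from sigmoid fit, converted to Ki by Cheng-Prusoff.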

[6] = target: Cannabinoid receptor 2 (Homo sapiens) (UniProt P34972); experiment: Intrinsic activity at CB2 receptor in human HL60 cells assessed as upregulation of phosphorylated ERK1/2 expression at 10 nM after 15 mins by Western blotting analysis relative to control; format: cell-based; conditions: HL-60; in short: as §1
[7] = target: Cannabinoid receptor 2 (Homo sapiens) (UniProt P34972); experiment: Intrinsic activity at CB2 receptor in human HL60 cells assessed as upregulation of phosphorylated ERK1/2 expression at 10 nM after 15 mins by Western blotting analysis in presence of CB2 receptor antagonist AM630; format: cell-based; conditions: HL-60; in short: as §2
[8] = target: Cannabinoid receptor 2 (Homo sapiens) (UniProt P34972); experiment: Intrinsic activity at CB2 receptor in human HL60 cells assessed as upregulation of phosphorylated ERK1/2 expression at 75 nM after 15 mins by Western blotting analysis relative to control; format: cell-based; conditions: HL-60; in short: as §1
[9] = target: Cannabinoid receptor 2 (Homo sapiens) (UniProt P34972); experiment: Intrinsic activity at CB2 receptor in human HL60 cells assessed as upregulation of phosphorylated ERK1/2 expression at 75 nM after 15 mins by Western blotting analysis in presence of CB2 receptor antagonist AM630; format: cell-based; conditions: HL-60; in short: as §2
[10] = species on record: Homo sapiens; experiment: Selectivity ratio of Ki for CB1 receptor (unknown origin) to Ki for CB2 receptor (unknown origin)
[11] = target: Cannabinoid receptor 2 (Homo sapiens) (UniProt P34972); experiment: Intrinsic activity at CB2 receptor in human HL60 cells assessed as upregulation of phosphorylated ERK1/2 expression at 5 nM after 15 mins by Western blotting analysis relative to control; format: cell-based; conditions: HL-60; in short: as §1
[12] = target: Cannabinoid receptor 2 (Homo sapiens) (UniProt P34972); experiment: Intrinsic activity at CB2 receptor in human HL60 cells assessed as upregulation of phosphorylated ERK1/2 expression at 5 nM after 15 mins by Western blotting analysis in presence of CB2 receptor antagonist AM630; format: cell-based; conditions: HL-60; in short: as §2

SMILES | Ratio Ki [1] | pKi [4] | pKi [5] | Intrinsic activity [8] | also measured
Cc1ccc2c(c1)oc1c(C(=O)NN3CCCCC3)nn(-c3ccc(Cl)cc3Cl)c12 | 139 |  |  |  | Intrinsic activity [2]: 205%; Intrinsic activity [3]: inactive
Cc1ccc2c(c1)oc1c(C(=O)N[C@H]3C4(C)CCC(C4)C3(C)C)nn(-c3ccc(Cl)cc3Cl)c12 (stereo not given in full) | 103 | 8.60 | 6.59 |  | Intrinsic activity [6]: 200%; Intrinsic activity [7]: inactive
Cc1ccc2c(c1)oc1c(C(=O)NN3CCCC3)nn(-c3ccc(Cl)cc3Cl)c12 | 92.3 |  |  | 185% | Intrinsic activity [9]: inactive
Cc1ccc2c(c1)oc1c(C(=O)NN3CCOCC3)nn(-c3ccc(Cl)cc3Cl)c12 | 108 |  |  | 178% | Intrinsic activity [9]: inactive
Cc1ccc2c(c1)oc1c(C(=O)NC3C4CC5CC(C4)CC3C5)nn(-c3ccc(Cl)cc3Cl)c12 (stereo not given) | 30.7 |  |  |  | Intrinsic activity [2]: 187%; Intrinsic activity [3]: inactive
Cc1ccc2c(c1)oc1c(C(=O)N[C@H]3CC4CC[C@]3(C)C4(C)C)nn(-c3ccc(Cl)cc3Cl)c12 | 134 | 8.46 | 6.33 |  | Intrinsic activity [6]: 189%; Intrinsic activity [7]: inactive
Cc1ccc2c(c1)oc1c(C(=O)NC34CC5CC(CC(C5)C3)C4)nn(-c3ccc(Cl)cc3Cl)c12 | 13 |  |  | 175% | Intrinsic activity [9]: inactive
Cc1ccc2c(c1)Cc1c(C(=O)NN3CCCCC3)nn(-c3ccc(Cl)cc3Cl)c1-2 |  |  |  |  | Ratio Ki [10]: 9810
Cc1c(C(=O)c2cccc3ccccc23)c2cccc3c2n1[C@H](CN1CCOCC1)CO3 |  |  |  | 190% | 
Cc1ccc2c(c1)oc1c(C(=O)N[C@@H]3CC4CC([C@H]3C)C4(C)C)nn(-c3ccc(Cl)cc3Cl)c12 (stereo not given in full) | 648 | 8.43 | 5.62 |  | Intrinsic activity [11]: 205%; Intrinsic activity [12]: inactive
Cc1ccc2c(c1)oc1c(C(=O)N[C@@H]3C[C@H](C)CC[C@H]3C(C)C)nn(-c3ccc(Cl)cc3Cl)c12 | 16.6 | 8.64 | 7.42 |  | Intrinsic activity [11]: 193%; Intrinsic activity [12]: inactive
Cc1ccc2c(c1)oc1c(C(=O)NC3CCCCC3)nn(-c3ccc(Cl)cc3Cl)c12 | 79.9 |  |  |  | Intrinsic activity [2]: 196%; Intrinsic activity [3]: inactive
